Measurements pooled from the literature.
Each line is one published result; the experiments were not run side by side.
Target: Tyrosine-protein kinase Srms (SRMS, Homo sapiens, UniProt Q9H3Y6)

SMILES | test | conditions | remaining binding
FC(F)(F)Oc1cccc(-c2cnc3ccc(-c4ccncc4)nn23)c1 | cell-free assay, competition with immobilised ligand | 5 µM | 65%
CS(=O)(=O)NCC[C@H](NC(=O)c1cncc2c1cnn2-c1ccc(F)cc1)c1ccnc(S(C)(=O)=O)c1 | cell-free assay, competition with immobilised ligand | 1 µM | 83%
COc1ncc2cc3ccccc3nc2c1C#N | cell-free assay, competition with immobilised ligand | 5 µM | 100%
CCCOc1ccc([C@@H]2[C@@H](C(=O)O)[C@H](c3ccc4c(c3)OCO4)CN2CC(=O)Nc2c(CC)cccc2CC)cc1 | cell-free assay, competition with immobilised ligand | 1 µM | 90%
COc1ccnn2ncc(-c3ccnc(N(C)C)n3)c12 | binding | 1 µM | 78%
CCOCCn1cc(C(=O)Nc2ccc(-n3nc(-c4cccnc4)cc3C(F)(F)F)cn2)ccc1=O | cell-free assay, competition with immobilised ligand | 1 µM | 79%
Nc1ncc2c(n1)-c1c([nH]c3ccc(C#CC4CC4)cc13)CCCC2 | binding, competition with immobilised ligand | 1 µM | 92%
c1cncc(-c2cccc(Nc3nccc(NC4CCCCC4)n3)c2)c1 | binding, competition with immobilised ligand | 10 µM | 71%
CN(C)c1nccc(-c2cnn3ncccc23)n1 | binding | 1 µM | 64%
O=C(NCCCN1CCOCC1)c1ccc(Nc2nccc(-c3cc4ccccc4s3)n2)cc1 | binding, competition with immobilised ligand | 1 µM | 100%
O=C(NCC1CCOCC1)c1n[nH]cc1NC(=O)c1c(F)cccc1F | binding, competition with immobilised ligand | 1 µM | 100%
CSc1cccnc1N1CCN(Cc2nc3ccccc3[nH]2)CC1 | cell-free assay, competition with immobilised ligand | 1 µM | 100%
N[C@H]1CCN(c2nccc(-c3cnn4ncccc34)n2)C1 | binding | 1 µM | 88%
COc1cc(-c2cn(C3CCc4ccccc4N(CC(F)(F)F)C3=O)nn2)ccc1-n1ccc(C)n1 (stereo not shown) | cell-free assay, competition with immobilised ligand | 1 µM | 84%
Cc1cnn2ncc(-c3ccnc(N(C)C)n3)c2c1 | binding | 1 µM | 100%
COc1cnc(Nc2cccc(S(N)(=O)=O)c2)nc1N1CCN(c2ccccc2)C(=O)C1 | binding, competition with immobilised ligand | 1 µM | 90%
O=C(c1ccc(Nc2ncc(Cl)c(-c3ccc(Cl)s3)n2)cc1)N1CCC(N2CCCC2)CC1 | binding, competition with immobilised ligand | 1 µM | 98%
CC(C)(O)c1cncc(-c2nc3ccc(F)cc3n2C2CC2)c1 | cell-free assay, competition with immobilised ligand | 1 µM | 100%
C[C@H]1CCN(c2nccc(-c3cnn4ncccc34)n2)C1 | binding | 1 µM | 71%
O=C(Nc1cccnn1)N1CCC(=Cc2cccc(Oc3ccc(C(F)(F)F)cn3)c2)CC1 | cell-free assay, competition with immobilised ligand | 1 µM | 95%
CN(C)c1ncc(F)c(-c2cnn3ncccc23)n1 | binding | 1 µM | 81%
O=C(c1ccc(Nc2nccc(-c3cc4ccccc4s3)n2)cc1)N1CCC(N2CCCC2)CC1 | binding, competition with immobilised ligand | 1 µM | 73%
